From ChEMBL document CHEMBL6127097, “Structure-Guided Discovery of cis-Hexahydro-pyrido-oxazinones as Reversible, Drug-like Monoacylglycerol Lipase Inhibitors” (J Med Chem, 2024)
Values after ≈ are worked out from the molar mass of the structure shown. One block for each compound: values may come before it. Active and inactive are the calls of the source.

Assays:
[1] = Aqueous solubility of compound in phosphate buffer at pH 6.5 by HPLC or MS/MS analysis; format: physicochemical; conditions: buffer
How it was run: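 Lyophilization solubility assay (LYSA) starting from a 10 mM DMSO stock. DMSO was removed by centrifugal vacuum evaporation, then 0.05 M phosphate buffer pH 6.5 was added and samples sonicated. Filtrates were analysed by MS/MS and/or HPLC against a 4- to 7-point calibration curve.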

[2] = Clearance in rat microsomes; format: ADME, Microsome
[3] = Clearance in mouse hepatocytes assessed per 10 million cells; format: ADME, cell-based, Hepatocyte; conditions: read-out: CLH
[4] = Plasma protein binding in human assessed as fraction unbound by equilibrium dialysis based LC-MS/MS method; format: ADME, cell-free
How it was run: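 Equilibrium dialysis across a 12–14 kDa cutoff membrane in a Teflon 96-well device. Pooled frozen plasma is adjusted to pH 7.4 and spiked at 1000 nM initial total, against Soerensen buffer pH 7.4. Incubation is 5 h at 37 °C, 5% CO2, with diazepam control in each well. %fu = 100 × buffer/matrix concentration after dialysis; recovery accepted at 80–120%.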

[5] = Clearance in Wistar rat at 1 mg/kg, iv measured upto 24 hrs by LC-MS/MS analysis; format: ADME, organism-based; conditions: in vivo
How it was run: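 Male Wistar rats (N = 3 per group) received a single dose. The i.v. dose was 1 mg/kg in NMP/0.9% NaCl 30:70. The p.o. dose was 5 mg/kg in NMP/HPMC/diisooctyl sulfosuccinate 10:90. Blood was taken into K2EDTA from 0.083 (i.v.) or 0.25 h to 24 h. Plasma was assayed by LC-MS/MS and analysed non-compartmentally.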

[6] = Half-life in Wistar rat at 1 mg/kg, iv measured upto 24 hrs by LC-MS/MS analysis; format: ADME, organism-based; conditions: in vivo
How it was run: (§1)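 Male Wistar rats, single dose. i.v. in NMP/0.9% NaCl 30:70; p.o. and i.p. in NMP/HPMC/diisooctyl sulfosuccinate 10:90; 3 per i.v./p.o. group, 6 i.p. K2EDTA plasma sampled 0.083–7 h, plus 24 h for i.v./p.o.; brain and CSF at 1, 2, 7 h (i.p. only). LC-MS/MS, noncompartmental analysis.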

[7] = Half-life in Wistar rat at 10 mg/kg, ip […] by LC-MS/MS analysis; format: ADME, organism-based; conditions: in vivo; how it was run: as §1
[8] = Bioavailability in Wistar rat at 10 mg/kg, ip measured upto 24 hrs by LC-MS/MS analysis; format: ADME, organism-based; conditions: in vivo
[9] = Unbound brain to plasma partition coefficient of compound in Wistar rat at 10 mg/kg, ip measured upto 7 hrs by LC-MS/MS analysis; format: ADME, organism-based; conditions: read-out: K(p,uu,brain); how it was run: as §1
[10] = Phototoxicity in mouse 3T3 cells; format: toxicity, cell-based; conditions: nih3t3
[11] = Average drug concentration in mouse plasma at 30 mg/kg, ip measured after 4 hrs; format: ADME, organism-based; conditions: in vivo
How it was run: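 Mice received 3, 10 or 30 mg/kg i.p. The compound was dissolved in DMSO/Tween 80 (1:1) and diluted with 8 parts saline (NaCl/DMSO/TW80 80/10/10). Plasma was taken 4 h after injection and average concentrations reported.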

[12] = Drug concentration in mouse CSF at 30 mg/kg, ip measured after 4 hrs; format: ADME, organism-based, Cerebrospinal fluid; conditions: read-out: Ct
[13] = Drug concentration in mouse CSF at 30 mg/kg, ip measured after 16 hrs; format: ADME, organism-based, Cerebrospinal fluid; conditions: read-out: Ct
Monoglyceride lipase = biological target: T1, Monoglyceride lipase (Mus musculus, UniProt O35678); assay: Inhibition of mouse MAGL using native substrate by Rapidfire MS assay
T1 sequence (O35678 whole entry): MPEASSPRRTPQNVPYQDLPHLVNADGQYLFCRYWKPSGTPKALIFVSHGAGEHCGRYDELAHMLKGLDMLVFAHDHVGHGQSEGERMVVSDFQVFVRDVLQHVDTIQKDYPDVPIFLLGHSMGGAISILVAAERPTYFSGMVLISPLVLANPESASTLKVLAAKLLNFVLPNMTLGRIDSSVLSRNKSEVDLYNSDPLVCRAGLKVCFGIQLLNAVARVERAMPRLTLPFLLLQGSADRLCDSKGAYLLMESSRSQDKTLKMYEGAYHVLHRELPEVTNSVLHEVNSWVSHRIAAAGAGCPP

[14] = biological target: T2, Monoacylglycerol lipase ABHD6 (Mus musculus) (UniProt Q8R2Y0); assay: Inhibition of ABHD6 in mouse brain lysates at 10 uM by ABPP assay; format: subcellular
T2 sequence (whole entry): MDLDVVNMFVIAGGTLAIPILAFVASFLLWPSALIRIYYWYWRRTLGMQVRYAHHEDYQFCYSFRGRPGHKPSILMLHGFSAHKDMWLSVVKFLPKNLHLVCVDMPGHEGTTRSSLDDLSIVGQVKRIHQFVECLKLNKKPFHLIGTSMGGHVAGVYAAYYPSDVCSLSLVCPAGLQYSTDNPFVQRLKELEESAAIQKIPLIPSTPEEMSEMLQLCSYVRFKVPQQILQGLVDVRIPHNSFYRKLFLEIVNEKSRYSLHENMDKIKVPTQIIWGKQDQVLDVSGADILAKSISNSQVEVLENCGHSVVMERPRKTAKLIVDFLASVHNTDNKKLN
How it was run: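 Gel-based activity-based protein profiling of hydrolases, with the inhibitor at 10 µM.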

[15] = biological target: T3, Monoglyceride lipase (Mus musculus) (UniProt O35678); assay: In vivo receptor occupancy at MAGL receptor in mouse at 10 mg/kg, ip measured after 4 hrs; format: functional, organism-based
T3 sequence (whole entry): T1 sequence (O35678 whole entry)

[16] = biological target: T3, Monoglyceride lipase (Mus musculus); assay: In vivo receptor occupancy at MAGL receptor in mouse at 3 mg/kg, ip measured after 4 hrs; format: functional, organism-based
Mus musculus [17] = assay: Upregulation of brain 2-AG level in mouse at 30 mg/kg, ip measured after 2 hrs; format: functional, organism-based
How it was run: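 Mice dosed i.p. in NaCl/DMSO/TW80 (80/10/10): 3, 10 or 30 mg/kg with sacrifice at 4 h, or 30 mg/kg over a 24 h time course. Brain extract 2-AG and AA were measured by LC/MS.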

Mus musculus [18] = assay: Upregulation of brain 2-AG level in mouse at 30 mg/kg, ip measured after 8 to 24 hrs; format: functional, organism-based; conditions: time 8-24 hrs
How it was run: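 Male-unspecified mice received a single i.p. dose of 30 mg/kg. The vehicle was NaCl/DMSO/TW80 (80/10/10): the drug was dissolved in equal parts DMSO and TW80, then diluted with 8 parts normal saline. Brain 2-AG levels were followed over 24 h after dosing and measured by LC/MS in brain extracts.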

Mus musculus [19] = assay: Antiinflammatory activity in LPS-induced CD-1 mouse neuroinflammation model assessed as decrease in peripheral tissue LCN2 mRNA expression at 30 mg/kg, ip measured after 6 hrs by qRT-PCR analysis; format: functional, organism-based
How it was run: (§2)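 CD-1 mice were dosed with NaCl + vehicle, LPS (5 mg/kg) + vehicle, or LPS + inhibitor at 30 mg/kg i.p. (vehicle NaCl/DMSO/Tween 80, 80/10/10). They were sacrificed 6 h post-compound. LCN2 and IL1b mRNA in peripheral tissue were measured by droplet digital qRT-PCR.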

Mus musculus [20] = assay: Antiinflammatory activity in LPS-induced CD-1 mouse neuroinflammation model assessed as decrease in peripheral tissue IL-1beta mRNA expression at 30 mg/kg, ip measured after 6 hrs by qRT-PCR analysis; format: functional, organism-based; how it was run: as §2

- solubility [1]: 231 µg/mL (≈ 543 µM)
- microsomal CLint [2]: 11 µL/min/mg
- hepatocyte CLint [3]: 8.9 µL/min/1e6 cells
- fraction unbound [4]: 0.043
- clearance [5]: 4.6 mL/min/kg
- half-life [6]: 5.1 h
- half-life [7]: 2.7 h
- bioavailability [8]: 111%
- Kp uu at 7 h [9]: 0.53
- Cave [11]: 27765 nM
- concentration at 4 h [12]: 455 nM
- concentration at 16 h [13]: 48 nM
- IC50 (Monoglyceride lipase): 91 nM
Structure (SMILES): O=C1CO[C@H]2CCN(C(=O)N3CCC(Cc4ccc(C(F)(F)F)cc4)CC3)C[C@H]2N1 [listing 1 of 2 here]
- Activity [10]: Non-Toxic

- inhibition [14]: inactive
- Activity [15]: 79%
- Activity [16]: 49%
Structure (SMILES): O=C1CO[C@H]2CCN(C(=O)N3CCC(Cc4ccc(C(F)(F)F)cc4)CC3)C[C@H]2N1 [listing 2 of 2 here]
- Activity (Mus musculus [17]): Active
- Activity (Mus musculus [18]): inactive
- Activity (Mus musculus [19]): inactive
- Activity (Mus musculus [20]): inactive
